Rows were chosen to be rich in hits. Some 2.5% of all compounds tested hit in one or more screens of this group.
HTRA1 inhibitor: blocks human HTRA1 serine peptidase; Q92743; recombinant HTRA1, FP-rhodamine activity-based probe, fluorescence polarization; inhibition, % at 5.96 µM; actives 0.5% (n = 340,000); in the data active = inhibition above about 36%
Target sequence (Q92743 whole entry, looked up): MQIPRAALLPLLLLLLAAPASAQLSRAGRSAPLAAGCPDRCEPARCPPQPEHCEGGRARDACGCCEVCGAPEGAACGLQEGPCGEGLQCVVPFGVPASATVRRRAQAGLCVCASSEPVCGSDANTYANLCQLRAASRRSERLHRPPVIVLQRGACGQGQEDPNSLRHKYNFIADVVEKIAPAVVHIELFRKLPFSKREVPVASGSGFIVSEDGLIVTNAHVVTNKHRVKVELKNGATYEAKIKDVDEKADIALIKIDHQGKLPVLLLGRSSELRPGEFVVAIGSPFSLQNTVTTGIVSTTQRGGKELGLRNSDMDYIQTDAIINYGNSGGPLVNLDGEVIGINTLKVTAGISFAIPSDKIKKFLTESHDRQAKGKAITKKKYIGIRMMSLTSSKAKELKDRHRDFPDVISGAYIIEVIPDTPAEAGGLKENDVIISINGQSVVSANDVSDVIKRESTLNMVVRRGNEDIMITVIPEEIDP
SIAE inh: blocks human sialic acid acetylesterase | Q9HAT2 | SIAE FP-Rh probe binding, fluorescence polarization | inhibition, % at 9.66 µM | actives 0.69% (n = 370,000);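 active = inhibition above a cutoff: mean of compounds within the control limits plus 3 SD of those, cut at about 17% in these data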
ABHD4 inh: ABHD4 (mouse) inhibition, primary FP screen; inhibition, % at 8.92 µM; actives 0.54% (n = 370,000); Q8VD66; purified mABHD4, FP-Rh probe fluorescence polarization; AID 720543;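 active = inhibition exceeding the mean over every tested compound plus 3 SD, cut at about 30% in these data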
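Test system: mABHD4 protein; Read-out basis: % inhibition; Incubation: 45 min + 60 min at 25 °C; Repeats: single replicate; Technique: fluorescence polarization with parallel and perpendicular emission, 525/598 nm; Compound: 8.92 µM, single dose; Benchmarks: full inhibition S159A mutant plus DMSO, zero as sample-well median.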
TCR-CD3 inh: human TCR-CD3 binding inhibition | TAMRA-labeled TCR probe fluorescence, biochemical | inhibition, % at 9.4 µM | actives 0.37% (n = 360,000) | AID 651800; in the data active = inhibition above about 19%;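 also: recombinant mutant TCR 2C K166C tagged with TAMRA read by polarization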
rCAG binder: r(CAG) repeat RNA binding; TO-PRO-1 dye displacement fluorescence; inhibition, % at 3 µM; actives 1.3% (n = 370,000); AID 651821;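 active = inhibition above the plate cutoff, the mean of all test compounds on that plate plus 3 SD, cut at about 35% in these data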;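 also: higher means more dye released from RNA so lower well fluorescence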
mABHD4 conf: confirmation of mouse ABHD4 inhibitors; shares compounds with ABHD4 inh; inhibition, % at 8.92 µM; purified mABHD4, FP-Rh probe fluorescence polarization; actives 55% (n = 1,800); AID 720658;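 active = mean inhibition across replicates above the hit cutoff set in the primary screen, cut at about 30% in these data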
A number is an active result; . = inactive; / = no result shown.

SMILES	HTRA1 inhibitor	SIAE inh	ABHD4 inh	TCR-CD3 inh	rCAG binder	mABHD4 conf
O=S(=O)(Nc1cc(Sc2cccc3cccnc23)c(O)c2ccccc12)c1ccccc1	/	.	42	.	.	.
Cc1ccc(Nc2nc(NCCO)c3ccccc3n2)cc1C	.	.	35	.	.	78
CNC(=O)COC(=O)C1CCN(S(=O)(=O)c2ccc3c(c2)OCCO3)CC1	.	.	.	.	.	/
CCc1ccc(S(=O)(=O)Nc2cc(SCC(=O)O)c(O)c3ccccc23)cc1	.	.	31	.	.	45
COc1cc(OC)cc(C(=O)Nc2nc(CC(=O)NCc3ccc(F)cc3)cs2)c1	.	.	43	.	.	35
N#C/C(=C/c1cn(CC(=O)O)c2ccccc12)C(=O)Nc1ccccc1	.	.	.	.	.	/
C/C(CC(=O)Nc1ccc(Cl)c(C(F)(F)F)c1)=N\NC(=O)c1cccc(O)c1	.	.	.	.	.	/
COc1cc(NC(=O)Nc2nc(C(N)Cc3ccc(C(F)(F)F)cc3)cs2)cc(OC)c1OC (centres undefined)	/	.	44	.	.	39
CC1CCN(S(=O)(=O)c2ccc(C(=O)OC(C)C(=O)NC3CCCCC3C)cc2)CC1 (centres undefined)	.	.	.	.	.	/
CCOC(=O)NC(=O)/C(C#N)=C\Nc1sccc1C(=O)OC	.	.	63	.	.	.
CCC(C(=O)Nc1cc(C(=O)O)ccc1C)c1ccccc1 (centres undefined)	.	.	.	.	.	/
O=C(Nc1ccc2c(c1)OCCO2)c1cccnc1Oc1ccc(Cl)cc1	.	.	.	.	.	/
O=C(CCC(=O)N1CCN(c2ccc(O)cc2)CC1)c1cccs1	.	.	.	.	.	/
Cn1c(=O)c2[nH]c(NN=Cc3ccc(F)cc3)nc2n(C)c1=O	.	.	.	.	.	/
CC(C)(c1ccccc1)c1ccc(OCC(O)CNC2CCN(Cc3ccccc3)CC2)cc1 (centres undefined)	.	.	31.6	.	.	36.2
CC(=O)N1N=C(c2cccc(NS(C)(=O)=O)c2)CC1c1cccs1 (centres undefined)	.	.	.	.	.	/
Cc1ccc(S(=O)(=O)N/N=C/c2cn(C)nc2C)cc1	.	.	.	.	.	/
COc1cc(/C=C2\SC(=O)N(CC(=O)Nc3cccc(C)c3)C2=O)cc([N+](=O)[O-])c1O	/	.	30.8	.	.	80.2
O=C(Nc1cccc(C(F)(F)F)c1)Nc1nnc([C@H]2C[C@H](O)[C@@H](CO)O2)s1	/	.	.	.	.	/
CCCn1c(SCC(=O)NC(=O)Nc2ccc(C)cc2C)n[nH]c1=O	.	.	.	.	.	/
N=C1c2c(cc(=O)n3c2[nH]c2ccccc23)CN1CCN1CCOCC1	.	.	30.8	.	.	.
Cc1ccc(OCc2nnc(SCC(=O)Nc3nccs3)n2-c2ccccc2)cc1C	.	.	.	.	.	/
COc1ccc(N2CCN(c3oc(COc4ccc(Cl)cc4Cl)nc3C#N)CC2)cc1	.	.	.	.	.	/
COc1cccc(OC)c1C(=O)Nc1ccc(N2CCCC2)cc1	.	.	33	.	.	38
O=C(NCCN1CCOCC1)c1ccccc1N1C(=O)[C@@H]2Cc3c([nH]c4ccccc34)C(c3ccccc3)N2C1=O (some centres undefined)	.	.	.	.	.	/
SMILES	HTRA1 inhibitor	SIAE inh	ABHD4 inh	TCR-CD3 inh	rCAG binder	mABHD4 conf
COc1ccc(CN2CCC(N3CC(C)OC(C)C3)CC2)c(OC)c1OC (centres undefined)	.	.	32.2	.	.	.
NC(=O)c1ccccc1NS(=O)(=O)c1cccs1	.	.	.	.	.	/
O=[N+]([O-])c1cccc(CN2[C@@H](Cc3ccccc3)COCCS2(=O)=O)c1	.	.	.	.	.	/
CCN(CCNCC(O)COc1ccccc1C(C)C)c1cccc(C)c1 (centres undefined)	.	.	31.6	.	.	40.8
O=C(O)c1ccc(CNC(=O)c2ccc3c(c2)C(=O)N(Cc2cccnc2)C3=O)cc1	.	.	.	.	.	/
COc1ccc(-c2nnc(CSc3nc4ccccc4c(=O)n3CC(C)C)o2)cc1OC	.	.	31.3	.	.	.
COc1cc(/C=N/Nc2cccc3cccnc23)cc(OC)c1O	.	.	32	.	.	33
Cc1ccc(N)c([N+](=O)[O-])c1	.	.	.	.	.	/
Oc1ccc2ccccc2c1C=NNc1ccccn1	.	.	35.5	.	.	.
Cc1ccc(C)c(N2CCN(C(=O)c3ccc4nc(-c5ccco5)c(-c5ccco5)nc4c3)CC2)c1	.	.	41.7	.	.	.
O=[N+]([O-])c1ccc(/C=N/Nc2nc(N3CCCCC3)nc(N3CCCCC3)n2)o1	.	.	54	.	.	55
COCCn1c(SCC(=O)Nc2ccc(NC(C)=O)cc2)nc2c([nH]c3ccccc32)c1=O	.	.	.	.	.	/
O=C(C1CCCCC1)N1CCN(c2ccccc2F)CC1	.	.	45	.	.	.
COc1ccc(Cl)cc1NC(=O)CSc1nc(NS(=O)(=O)c2ccccc2)cc(=O)[nH]1	.	.	.	.	.	/
O=C(NCc1ccccc1)c1cc(C2CCCCN2C(=O)CCc2ccccc2)on1 (centres undefined)	/	.	.	.	.	/
Cc1cccc(NC(=O)CSc2nnc(-c3ccco3)c(-c3ccco3)n2)c1	.	.	43.8	.	41.8	44.1
O=C1C=C(Nc2ccccc2C(=O)O)c2ccccc2C1=O	.	.	44	.	.	53
NC(=S)n1[nH]c(-c2ccc([N+](=O)[O-])cc2)c(N=Nc2cccc([N+](=O)[O-])c2)c1=O	.	.	30.0	.	.	54.3
CCOC(=O)C1=C(O)/C(=C\c2cccs2)N=C1C	.	.	.	.	.	/
CCOC(=O)CN1C(=O)CSc2ccc(S(=O)(=O)N3CCCC3)cc21	.	.	35.2	.	.	.
O=C(NCc1ccco1)c1ccccc1NS(=O)(=O)c1ccc(Cl)s1	.	.	.	.	.	/
Oc1csc(Cc2nc(-c3ccc(-c4ccccc4)cc3)cs2)n1	.	.	33	.	.	.
CCN(CC)c1ccc(C(=O)NNC(=O)C2CSC3(C)CCC(=O)N23)cc1 (centres undefined)	.	.	39.2	.	.	.
NC(=NCc1ccco1)NC(=O)c1ccccc1	.	.	.	.	.	/
COC/C=C/C1=CC2=CC(=O)C(C)(OC(=O)c3cnc4ccccc4n3)C(=O)C2=CN1Cc1ccccc1 (centres undefined)	.	.	34	.	.	.
SMILES	HTRA1 inhibitor	SIAE inh	ABHD4 inh	TCR-CD3 inh	rCAG binder	mABHD4 conf
CN(C)CC1(c2ccccc2)CCCC1	.	.	.	.	.	/
CCOc1cc(C(=O)NC(CC(=O)O)c2ccc(OC3CCCC3)cc2)cc(OCC)c1OCC (centres undefined)	.	.	.	.	.	/
CCN(CC)c1c(C)nc2ccc(C(=O)Nc3cc(-c4ccccc4)ccc3OC)cn12	/	.	52.8	.	.	59.4
Cc1nn(Cc2ccc(Cl)cc2Cl)c(C)c1NC(=O)c1nn(C)cc1Cl	.	.	.	.	.	/
COC(=O)[C@H](Cc1c[nH]c2ccccc12)NCc1cccc(B(O)O)c1	.	.	77.3	.	.	61.9
COc1ccc2cc(C(=O)C3CCCN(Cc4cnc(N5CCOCC5)s4)C3)ccc2c1 (centres undefined)	.	.	.	.	.	/
O=C(O)c1ccc(N2CCN(C(c3ccccc3)c3ccccc3)CC2)c([N+](=O)[O-])c1	.	.	32.4	.	.	47.4
CCOC(=O)Cc1csc(NC(=O)c2sc3nc4ccc(C)cc4cc3c2N)n1	.	.	36	.	.	.
